Publication PMC8028158 (ACS Omega, 2021)
Entries after “also recorded” stand apart in the source; their conditions may differ.

Key:
Format in all cases: cell-based
mouse TRPC7 = target: T1, mouse TRPC7 (Mus musculus, UniProt Q9WVC5); assay: Fluorescence Ca2+ assay in TRPC7-HEK293 cells; conditions: induced by 10 μM HDM
T1 sequence (Q9WVC5 1-862): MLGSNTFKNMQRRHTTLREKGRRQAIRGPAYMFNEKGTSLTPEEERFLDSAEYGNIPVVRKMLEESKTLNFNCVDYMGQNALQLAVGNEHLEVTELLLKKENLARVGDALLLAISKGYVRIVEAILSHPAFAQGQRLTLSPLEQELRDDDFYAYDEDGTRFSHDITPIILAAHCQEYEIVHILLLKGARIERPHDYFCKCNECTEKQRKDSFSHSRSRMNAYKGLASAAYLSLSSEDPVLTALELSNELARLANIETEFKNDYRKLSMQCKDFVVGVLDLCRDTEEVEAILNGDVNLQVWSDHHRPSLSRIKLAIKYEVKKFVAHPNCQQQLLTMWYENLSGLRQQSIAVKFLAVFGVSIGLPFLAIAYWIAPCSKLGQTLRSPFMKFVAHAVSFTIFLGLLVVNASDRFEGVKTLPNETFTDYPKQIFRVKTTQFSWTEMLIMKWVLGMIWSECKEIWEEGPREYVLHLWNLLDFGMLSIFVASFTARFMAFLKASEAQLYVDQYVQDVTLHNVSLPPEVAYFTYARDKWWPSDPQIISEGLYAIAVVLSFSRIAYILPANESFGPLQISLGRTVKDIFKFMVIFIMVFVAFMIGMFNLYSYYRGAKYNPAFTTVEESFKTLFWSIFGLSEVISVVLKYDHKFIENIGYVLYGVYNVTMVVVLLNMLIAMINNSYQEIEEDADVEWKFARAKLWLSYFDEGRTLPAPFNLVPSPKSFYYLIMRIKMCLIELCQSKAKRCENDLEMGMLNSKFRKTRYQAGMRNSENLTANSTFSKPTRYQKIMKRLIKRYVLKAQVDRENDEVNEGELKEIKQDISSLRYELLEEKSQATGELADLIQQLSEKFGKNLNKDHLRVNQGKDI

TRPA1 = TRPA1 (Homo sapiens, UniProt O75762); assay: Selectivity Ca2+ assay in TRPA1-expressing HEK293 cells; conditions: 1s 50 μM; Fluo-8
Sequence of TRPA1 (O75762 whole entry, species assumed): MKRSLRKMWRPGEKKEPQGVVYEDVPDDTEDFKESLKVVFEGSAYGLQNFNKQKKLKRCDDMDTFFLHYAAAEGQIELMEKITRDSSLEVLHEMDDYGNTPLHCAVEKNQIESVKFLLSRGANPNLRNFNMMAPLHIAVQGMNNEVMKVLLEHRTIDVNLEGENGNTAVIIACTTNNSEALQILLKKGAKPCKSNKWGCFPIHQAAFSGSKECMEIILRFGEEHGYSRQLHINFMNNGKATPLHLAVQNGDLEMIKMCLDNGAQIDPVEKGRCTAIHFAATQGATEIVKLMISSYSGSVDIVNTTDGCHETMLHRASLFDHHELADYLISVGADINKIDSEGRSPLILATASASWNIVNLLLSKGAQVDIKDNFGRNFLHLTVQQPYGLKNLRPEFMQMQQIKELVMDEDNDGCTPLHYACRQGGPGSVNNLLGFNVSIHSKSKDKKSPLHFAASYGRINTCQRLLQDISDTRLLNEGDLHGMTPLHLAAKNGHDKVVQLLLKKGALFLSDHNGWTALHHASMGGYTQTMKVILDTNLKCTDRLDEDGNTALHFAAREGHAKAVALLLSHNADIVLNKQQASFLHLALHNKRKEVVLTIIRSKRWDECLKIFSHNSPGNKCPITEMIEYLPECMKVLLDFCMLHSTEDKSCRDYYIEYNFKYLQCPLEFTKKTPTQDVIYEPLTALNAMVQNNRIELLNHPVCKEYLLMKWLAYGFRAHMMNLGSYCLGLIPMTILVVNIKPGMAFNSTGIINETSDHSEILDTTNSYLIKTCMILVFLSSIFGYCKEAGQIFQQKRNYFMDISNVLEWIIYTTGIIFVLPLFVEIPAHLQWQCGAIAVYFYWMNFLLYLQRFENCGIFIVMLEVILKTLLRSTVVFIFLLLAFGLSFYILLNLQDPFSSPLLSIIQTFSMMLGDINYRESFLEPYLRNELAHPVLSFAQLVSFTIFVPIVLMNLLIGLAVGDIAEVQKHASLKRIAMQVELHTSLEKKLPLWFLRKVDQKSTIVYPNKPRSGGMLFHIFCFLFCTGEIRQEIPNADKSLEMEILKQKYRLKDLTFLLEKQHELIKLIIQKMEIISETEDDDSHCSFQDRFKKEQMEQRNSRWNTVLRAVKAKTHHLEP

mouse TRPC5 = target: T2, mouse TRPC5 (Mus musculus, UniProt Q9QX29); assay: Selectivity Ca2+ assay in TRPC5-expressing HEK293 cells; conditions: 1s 50 μM; induced by 100 μM CCh; Fluo-8
T2 sequence (Q9QX29 1-975): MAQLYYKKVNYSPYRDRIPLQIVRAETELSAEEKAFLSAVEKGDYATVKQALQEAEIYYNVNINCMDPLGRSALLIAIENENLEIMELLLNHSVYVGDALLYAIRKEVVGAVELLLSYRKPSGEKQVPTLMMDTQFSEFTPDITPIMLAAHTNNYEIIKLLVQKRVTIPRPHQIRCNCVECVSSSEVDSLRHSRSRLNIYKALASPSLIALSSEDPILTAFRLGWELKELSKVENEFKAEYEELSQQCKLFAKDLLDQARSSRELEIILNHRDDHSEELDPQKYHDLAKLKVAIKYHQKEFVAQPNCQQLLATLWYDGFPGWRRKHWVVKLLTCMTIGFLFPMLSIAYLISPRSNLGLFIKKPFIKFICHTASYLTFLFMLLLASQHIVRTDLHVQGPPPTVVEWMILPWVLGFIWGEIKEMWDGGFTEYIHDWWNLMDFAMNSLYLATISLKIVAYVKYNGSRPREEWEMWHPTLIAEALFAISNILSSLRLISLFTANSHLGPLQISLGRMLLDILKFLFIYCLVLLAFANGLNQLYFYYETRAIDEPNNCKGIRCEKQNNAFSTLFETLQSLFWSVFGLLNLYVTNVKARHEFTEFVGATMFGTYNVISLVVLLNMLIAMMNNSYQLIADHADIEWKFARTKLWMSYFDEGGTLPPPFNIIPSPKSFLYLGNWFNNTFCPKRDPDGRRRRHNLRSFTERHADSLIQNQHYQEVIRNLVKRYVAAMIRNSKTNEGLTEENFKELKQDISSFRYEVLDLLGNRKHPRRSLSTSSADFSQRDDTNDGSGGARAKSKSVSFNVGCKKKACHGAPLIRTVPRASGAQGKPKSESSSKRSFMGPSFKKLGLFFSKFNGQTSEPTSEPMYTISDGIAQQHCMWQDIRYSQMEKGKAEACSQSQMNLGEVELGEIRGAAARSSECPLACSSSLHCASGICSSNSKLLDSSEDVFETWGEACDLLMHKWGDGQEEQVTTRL

TRPC6 = target: T3, TRPC6 (Mus musculus, UniProt Q61143); assay: Whole-cell voltage clamp of TRPC6 currents evoked by GSK1702934A
T3 sequence (Q61143 1-930): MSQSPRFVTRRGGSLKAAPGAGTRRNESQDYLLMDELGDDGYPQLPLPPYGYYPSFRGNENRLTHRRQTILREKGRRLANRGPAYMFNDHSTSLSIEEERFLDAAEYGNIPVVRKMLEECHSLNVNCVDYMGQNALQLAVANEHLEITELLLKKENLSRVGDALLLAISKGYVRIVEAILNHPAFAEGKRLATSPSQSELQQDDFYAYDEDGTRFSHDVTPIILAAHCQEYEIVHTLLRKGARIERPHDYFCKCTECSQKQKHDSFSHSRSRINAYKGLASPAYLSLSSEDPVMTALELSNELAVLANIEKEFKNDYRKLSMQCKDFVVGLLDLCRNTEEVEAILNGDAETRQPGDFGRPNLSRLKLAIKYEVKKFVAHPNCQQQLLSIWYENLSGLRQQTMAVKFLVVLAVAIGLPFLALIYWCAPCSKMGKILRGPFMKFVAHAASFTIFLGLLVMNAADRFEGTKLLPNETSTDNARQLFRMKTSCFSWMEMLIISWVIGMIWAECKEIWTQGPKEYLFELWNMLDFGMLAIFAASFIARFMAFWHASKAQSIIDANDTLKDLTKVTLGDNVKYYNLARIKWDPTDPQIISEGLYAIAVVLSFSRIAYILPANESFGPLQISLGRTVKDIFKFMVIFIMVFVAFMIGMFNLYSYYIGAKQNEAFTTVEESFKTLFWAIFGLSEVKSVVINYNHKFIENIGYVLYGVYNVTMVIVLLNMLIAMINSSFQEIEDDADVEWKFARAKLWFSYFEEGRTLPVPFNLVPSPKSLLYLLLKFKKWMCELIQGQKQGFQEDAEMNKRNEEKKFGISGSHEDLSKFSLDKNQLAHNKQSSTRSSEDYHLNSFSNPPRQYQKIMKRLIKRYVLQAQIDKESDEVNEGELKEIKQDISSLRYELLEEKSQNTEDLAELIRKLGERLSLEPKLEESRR
Outline: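 TRPC6-expressing HEK293 cells were recorded with voltage ramps to obtain current–voltage relationships. Current was activated by GSK1702934A (1 μM) and test compound was applied at varying concentrations. IC50 was derived from a Hill-equation fit of the concentration-response curve.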

COc1cccc2sc(N(CCN(C)C)C(=O)c3ccc4c(c3)CCCC4)nc12 [Compound 1s, N-(2-(dimethylamino)ethyl)-N-(4-methoxybenzo[d]thiazol-2-yl)-5,6,7,8-tetrahydronaphthalene-2-carboxamide]
Effect on Ca2+ response in TRPC7-HEK293 cells (mouse TRPC7): almost did not cause a discernible Ca^2+ response; also recorded: little or no effect; also recorded: no effect | Effect on agonist-induced Ca2+ response, TRPA1 (TRPA1): did not significantly affect | Effect on agonist-induced Ca2+ response, TRPC5 (mouse TRPC5): did not significantly affect; also recorded: no effect | IC50 (TRPC6): 4.19 ± 0.04 µM | Effect on TRPC6 currents (TRPC6; evoked by GSK1702934A 1 μM, whole-cell voltage clamp): immediately suppressed
